From ChEMBL document CHEMBL2029233, “Des-acyl ghrelin fragments and analogues promote survival of pancreatic β-cells and human pancreatic islets and prevent diabetes in streptozotocin-treated rats” (2012)
Activity calls are given as the source filed them. The calls are words filed in the database; no cut-off is given here.

Key:
Pancreatic islet [1] = experiment: Cytoprotective activity in human pancreatic islet cells assessed as inhibition of serum starvation-induced cell death at 10 nM after 24 hrs by MTT assay relative to control; type: functional
In short: (§1)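 Human donor islets (purity >70%, 25/well) serum-starved 24 h, then 24 h serum-free with peptide (1–100 nM), alone or with IFN-γ 100 ng/mL, TNF-α 200 ng/mL, IL-1β 10 ng/mL. MTT 1 mg/mL ~1 h, DMSO, A570. Percent of serum-free or cytokine control. ≥3 experiments in quadruplicate.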

HIT-T15 [2] = experiment: Cytoprotective activity in hamster HIT-T15 cells assessed as inhibition of IFN-gamma/TNFalpha/IL1beta-induced cell death at 1 to 100 nM after 24 hrs by MTT assay relative to control; type: functional, cell-based; conditions: Mesocricetus auratus
In short: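 HIT-T15 cells (5×10^3/well) serum-starved 24 h, then 24 h serum-free with IFN-γ 100 ng/mL, TNF-α 200 ng/mL, IL-1β 10 ng/mL plus peptide (1–100 nM). MTT 1 mg/mL ~1 h, formazan dissolved in DMSO, A570. Reported as percent of cytokine control. Mean ± SE of ≥3 experiments in quadruplicate.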

Pancreatic islet [3] = experiment: Cytoprotective activity in human pancreatic islet cells assessed as inhibition of serum starvation-induced cell death at 100 nM after 24 hrs by MTT assay relative to control; type: functional; in short: as §1
HIT-T15 [4] = experiment: Cytoprotective activity in hamster HIT-T15 cells assessed as inhibition of serum starvation-induced cell death at 1 to 100 nM after 24 hrs by MTT assay relative to control; type: functional, cell-based; conditions: Mesocricetus auratus
In short: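 Viability by MTT in HIT-T15 cells seeded at 5×10^3/well, serum-starved 24 h, then 24 h more in serum-free medium with peptide (1–100 nM). MTT 1 mg/mL ~1 h, DMSO solubilization, absorbance 570 nm. Expressed as percent of serum-free control. Mean ± SE, ≥3 experiments in quadruplicate.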

Pancreatic islet [5] = experiment: Cytoprotective activity in human pancreatic islet cells assessed as inhibition of IFN-gamma/TNFalpha/IL1beta-induced cell death at 100 nM after 24 hrs by MTT assay relative to control; type: functional; in short: as §1
Pancreatic islet [6] = experiment: Cytoprotective activity in human pancreatic islet cells assessed as inhibition of IFN-gamma/TNFalpha/IL1beta-induced cell death at 1 nM after 24 hrs by MTT assay relative to control; type: functional; in short: as §1
Pancreatic islet [7] = experiment: Cytoprotective activity in human pancreatic islet cells assessed as inhibition of serum starvation-induced cell death at 1 nM after 24 hrs by MTT assay relative to control; type: functional; in short: as §1
Pancreatic islet [8] = experiment: Cytoprotective activity in human pancreatic islet cells assessed as inhibition of IFN-gamma/TNFalpha/IL1beta-induced cell death at 10 nM after 24 hrs by MTT assay relative to control; type: functional; in short: as §1
HIT-T15 [9] = experiment: Antiapoptotic activity in hamster HIT-T15 cells assessed as reduction in IFN-gamma/TNFalpha/IL1beta-induced apoptosis at 1 nM after 24 hrs by Hoechst staining relative to control; type: functional, cell-based; conditions: Mesocricetus auratus
In short: (§2)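 HIT-T15 cells serum-starved 24 h, then 24 h in serum-free medium with IFN-γ 100 ng/mL, TNF-α 200 ng/mL, IL-1β 10 ng/mL plus peptide. Cells pooled with floating cells, formaldehyde-fixed, ethanol-stored, stained with 10 μg/mL Hoechst 33258. Condensed/fragmented nuclei counted, 500 nuclei in duplicate, n = 3. Reported as percent apoptotic cells.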

HIT-T15 [10] = experiment: Antiapoptotic activity in hamster HIT-T15 cells assessed as reduction in IFN-gamma/TNFalpha/IL1beta-induced apoptosis at 100 nM after 24 hrs by Hoechst staining relative to control; type: functional, cell-based; conditions: Mesocricetus auratus; in short: as §2
Pancreatic islet [11] = experiment: Cytoprotective activity in human pancreatic islet cells assessed as inhibition of IFN-gamma/TNFalpha/IL1beta-induced cell death at 100 nM after 72 hrs by MTT assay relative to control; type: functional
In short: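 Human donor islets (>70% purity, 25/well) held 72 h in serum-free medium with peptide, alone or with IFN-γ/TNF-α/IL-1β at 5 ng/mL each. Viability by MTT (1 mg/mL ~1 h, DMSO, 570 nm). Mean ± SE of ≥3 experiments in quadruplicate.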

HIT-T15 [12] = experiment: Antiapoptotic activity in hamster HIT-T15 cells assessed as reduction in IFN-gamma/TNFalpha/IL1beta-induced apoptosis at 10 nM after 24 hrs by Hoechst staining relative to control; type: functional, cell-based; conditions: Mesocricetus auratus; in short: as §2

Substance	Activity (Pancreatic islet [1])	Activity (HIT-T15 [2])	Activity (Pancreatic islet [3])	Activity (HIT-T15 [4])	Activity (Pancreatic islet [5])	Activity (Pancreatic islet [6])	Activity (Pancreatic islet [7])	Activity (Pancreatic islet [8])	Activity (HIT-T15 [9])	Activity (HIT-T15 [10])	Activity (Pancreatic islet [11])	Activity (HIT-T15 [12])
H-ESKKPPAKLQPR-OH	inactive	inactive	inactive	inactive	inactive	inactive	inactive	inactive				
H-GSSFL-NH2	inactive	inactive	inactive	inactive	inactive	inactive	inactive	inactive				
H-GSSFLSPEHQRVQQ-NH2	Active	Active	Active	Active	Active	inactive		inactive				
H-GSSFLSPEHQRVQQRKES-NH2	Active	Active	inactive	Active	inactive	Active	Active	Active				
H-QQVRQHEPSLFSSG-OH		inactive	inactive		inactive				inactive	inactive	inactive	inactive
H-SPEHQRVA-NH2		Active		Active								
